Reference: ChEMBL document CHEMBL1122234, “Oxidation of uric acid. 4. Synthesis, structure, and diabetogenic action of 5-imino-2,4,6(1H,3H,5H)-pyrimidinetrione salts and their alloxan-like covalent adducts” (1983)
The source made the active and inactive calls. The calls are words filed in the database; no cut-off is given here.

Experiments:
[1] = Relative potency compared to that of Alloxan in albino rats.; type: functional
[2] = Relative potency compared to that of streptozotocin in albino rats.; type: functional
Rattus norvegicus [3] = experiment: Diabetogenic activity in Lewis strain of albino rats after iv administration; type: functional
Procedure, shortened: (§1)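 Male Lewis rats (200-230 g), 24 per dose level, fasted 12 h, then dosed by tail-vein iv injection, or ip as a saline suspension when poorly soluble. A rat counted as diabetic if glucosuria (>1%) appeared within 24 h and persisted 5 days. Blood sugar and islet histology were also observed. The dose making 50% of animals diabetic (ED50, mmol/kg) was estimated graphically.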

Rattus norvegicus [4] = experiment: Diabetogenic activity in Lewis strain of albino rats after ip administration; type: functional; procedure, shortened: as §1
[5] = Relative potency compared to that of streptozotocin in albino rats; Inactive nondiabetogenic at the dose 2 g/kg ip; inactive; type: functional
Rattus norvegicus [6] = experiment: Diabetogenic activity in Lewis strain of albino rats after iv administration; Inactive nondiabetogenic at the dose 2 g/kg ip; inactive; type: functional, organism-based; procedure, shortened: as §1
[7] = Relative potency compared to that of Alloxan in albino rats; Inactive nondiabetogenic at the dose 2 g/kg ip; inactive; type: functional
[8] = Rattus norvegicus, iv, read-out: ED50

| SMILES | Relative potency [1] | Relative potency [2] | ED50 (Rattus norvegicus [3]) | ED50 (Rattus norvegicus [4]) | ED50 (Rattus norvegicus [3]; [8]) | Relative potency [5] | ED50 (Rattus norvegicus [6]) | Relative potency [7] |
| --- | --- | --- | --- | --- | --- | --- | --- | --- |
| Cl.NC1(O)C(=O)NC(=O)NC1=O | 2.2 | 1.1 | 140 µmol/kg | – | – | – | – | – |
| O=C1NC(=O)C2(O)NC(=O)NC2(O)N1 (configuration not stated) | 1.1 | – | – | 1060 µmol/kg | – | – | – | – |
| CN(N=O)C(=O)N[C@@H](C=O)[C@@H](O)[C@H](O)[C@H](O)CO [STREPTOZOCIN] | 2.1 | 1 | – | – | 150 µmol/kg | – | – | – |
| Br.N=C1C(=O)NC(=O)NC1=O | 1.9 | 0.9 | – | – | 160 µmol/kg | – | – | – |
| O=C1NC(=O)C(O)(O)C(=O)N1 | 1 | 0.5 | – | 1120 µmol/kg | 310 µmol/kg | – | – | – |
| Br.NC1(O)C(=O)NC(=O)NC1=O | 2.1 | 1 | – | – | 150 µmol/kg | – | – | – |
| NC(=O)NC1(N)C(=O)NC(=O)NC1=O | – | – | – | – | – | inactive | inactive | inactive |
| NC(=O)NC1(O)C(=O)NC(=O)NC1=O | 2.1 | 1 | – | – | 150 µmol/kg | – | – | – |
| Cl.N=C1C(=O)NC(=O)NC1=O | 2.2 | 1.1 | 140 µmol/kg | – | – | – | – | – |
